{"source": "ChEMBL document CHEMBL4130549", "about": "“Synthesis and bioactivities study of new antibacterial peptide mimics: The dialkyl cationic amphiphiles” (Eur J Med Chem, 2018)", "key": {"[1]": {"test_system": "Staphylococcus aureus", "experiment": "Bactericidal activity against Staphylococcus aureus ATCC 29213 at 12 ug/ml after 6 hrs by time kill assay", "assay_type": "functional, organism-based", "in_short": "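Time-kill: an overnight S. aureus ATCC 29213 culture was diluted 1:10,000 in Mueller-Hinton broth and grown 2 h (early exponential) or 5 h (late exponential) at 37 °C and 225 rpm. Cells were then exposed in tubes under the same conditions. At intervals, aliquots were pelleted, resuspended in PBS, serially diluted tenfold, plated on agar overnight, and counted as CFU/mL. Biological replicates were run.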"}, "[2]": {"test_system": "Staphylococcus aureus", "experiment": "Ratio of MIC for Staphylococcus aureus ATCC 29213 after 20 serial passages to MIC for Staphylococcus aureus ATCC 29213", "assay_type": "functional", "in_short": "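Sub-MIC serial passaging: after an initial broth microdilution MIC, cells grown at MIC/2 were transferred into a new MIC assay after each 24 h incubation, for 20 passages. MIC was plotted against days to follow resistance development. Passaging controls were norfloxacin for S. aureus and colistin for E. coli.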"}, "[3]": {"test_system": "Escherichia coli", "experiment": "Bactericidal activity against Escherichia coli ATCC 25922 at 12 after 6 hrs by time kill assay", "assay_type": "functional, organism-based"}}, "note": "Activity calls are given as the source filed them. The rule behind the calls is not given here."}
{"smiles": "CN[C@H](CC(C)C)C(=O)N[C@H]1C(=O)N[C@@H](CC(N)=O)C(=O)N[C@H]2C(=O)N[C@H]3C(=O)N[C@H](C(=O)N[C@H](C(=O)O)c4cc(O)cc(O)c4-c4cc3ccc4O)[C@H](O)c3ccc(c(Cl)c3)Oc3cc2cc(c3O[C@@H]2O[C@H](CO)[C@@H](O)[C@H](O)[C@H]2O[C@H]2C[C@](C)(N)[C@H](O)[C@H](C)O2)Oc2ccc(cc2Cl)[C@H]1O", "values": [{"measurement": "Activity", "setting": "[1]", "value": "inactive"}]}
{"smiles": "CCn1cc(C(=O)O)c(=O)c2cc(F)c(N3CCNCC3)cc21", "note": "[NORFLOXACIN]", "values": [{"measurement": "Ratio", "setting": "[2]", "value": 256}]}
{"smiles": "CO[C@@]1(NC(=O)[C@H](C(=O)O)c2ccc(O)cc2)C(=O)N2C(C(=O)O)=C(CSc3nnnn3C)CO[C@@H]21", "values": [{"measurement": "Activity", "setting": "[3]", "value": "inactive"}]}
